Measurements gathered from unrelated publications.
Compare with care: the assays were run in different laboratories.
Target: Sodium-dependent noradrenaline transporter (SLC6A2, Homo sapiens, UniProt P23975)

COc1ccc(C(CN(C)C)C2(O)CCCCC2)cc1 (stereo not drawn)  inhibition (transporter uptake, inhibitor; HEK293; 1 µM): 28.8%
CC(C)(C)c1ccc(C(=O)Nc2cc(Cl)c(-c3ccccc3)cc2C(=O)O)cc1  inhibition (ligand displacement, radioligand; 10 µM): 91%
CCN(CC)CCCC[C@H](NC(=O)[C@H](CC(C)C)NC(=O)[C@H](C)NC(=O)[C@H](Cc1ccccc1)NC(=O)c1ccc(C(C)(C)C)cc1)C(=O)N[C@@H](CO)C(=O)OC  inhibition (ligand displacement, radioligand; 10 µM): -13%
O=C(Nc1cccnn1)N1CCN([C@@H]2CCOc3cc(C(F)(F)F)ccc32)CC1  inhibition (ligand displacement; 20 µM): 15%
CN(CCN1CCC(OC(=O)Nc2ccccc2-c2ccccc2)CC1)C(=O)c1ccc(CN2CCC(C(N)=O)CC2)cc1  inhibition (ligand displacement, radioligand; 1 µM): 1%
Clc1ccc2c(C3CCN(CCc4c[nH]c5ccccc45)CC3)c[nH]c2c1  inhibition (ligand displacement, radioligand; 10 µM): 90%
Cc1noc([C@H]2C[C@@H](c3ccc(C(F)(F)F)cc3)CN(C(=O)N3CCS(=O)(=O)C3)C2)n1  inhibition (cell-free assay; 10 µM): -20.2%
Fc1ccc(C(OCCN2CCN(CCCc3ccccc3)CC2)c2ccc(F)cc2)cc1  inhibition (transporter uptake, inhibitor; HEK293; 1 µM): 89.9%
CS(=O)(=O)N1CCCC(NC(=O)[C@H](CCC2CCCCC2)NC(=O)c2ccc(CNC(=O)c3cnc4ccccn34)cc2)C1 (stereo partly drawn)  inhibition (cell-free assay; 10 µM): 3%
COc1ccc(S(=O)(=O)N2CCCCC2)cc1C  inhibition (ligand displacement, radioligand; 10 µM): < 30%
CC(C)N1CCC[C@H]1CNC(=O)c1cn(C2CCCC2)c(=O)c2c1c1ccccc1n2C  inhibition (ligand displacement, radioligand; 10 µM): 28%
COCc1c(-c2cc3cc(C)cc(OC)c3s2)c2c(N)ncnn2c1CN1CCNC(=O)C1  inhibition (ligand displacement, radioligand; 10 µM): 47%
